Here are results for five molecules from publication PMC12316956 (Scientific Reports, 2025).

Read-outs that look alike come from different tables or passages of the source. Some results are limits rather than exact numbers.

For series [1] the following is noted: humans; cited from earlier work.
Series [2] is classed as in vivo, Sprague Dawley rats. The settings on record: for accumulation factor: rats. The essentials:
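Male SD rats (n = 5/group) were 7 wk old for the single dose, 6 wk for 2 wks, and 4 wk for 4 or 8 wks. They received KRG in PBS, 2 g/kg/day PO. Tail-vein blood was drawn 0–96 h after the last dose and spun 13,700 x g for 15 min; plasma was stored at −80 °C. Rb1, Rd and compound K were measured by LC-MS/MS with berberine as internal standard. Non-compartmental analysis was used; Tmax is reported as median (range).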

The subject of the next series is prostaglandin E2 (PGE2). The settings on record: read-out: IC50 for PGE2; in vitro; ref Park et al.[47]; cited from earlier work.
Another series concerns A549. The settings on record: A549 lung cancer cell line; cited from earlier work.
For series [3] the following is noted: rats, same dose level; cited from earlier work.
The subject of another series is nitric oxide (NO). The settings on record: read-out: IC50 for NO; in vitro; ref Park et al.[47]; cited from earlier work.
For series [4] the following is noted: 80% T>IC50, 5 mg/kg, single oral, rats.
Another series concerns PC-9 cells. The settings on record: PC-9 lung cancer cell line; cited from earlier work.
A short description of series [5]: Pharmacokinetic study 2: oral compound K, single or 4 wks, in rats. The settings on record: AUC 4 wks / AUC single. The series is classed as in vivo, Sprague Dawley rats. The method in brief:
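Male SD rats (n = 5/group; 7 wk old for single dosing, 4 wk for 4 wks) got test compound in PBS by oral gavage at 5 or 10 mg/kg/day, single dose or 4 wks. Tail-vein plasma was sampled 0–24 h and assayed by LC-MS/MS. One-compartment model; AUC by trapezoids; Tmax as median (range). Accumulation factor = AUC(0−t) repeated / AUC(0−t) single at the same dose.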

Where [6] appears, read: male, Sprague-Dawley, rat, plasma, po, 2 g/kg.
[7] abbreviates: KRG 2 g/kg oral, 2 wks vs single (AUC ratio).

Turning to `CC(C)=CCC[C@](C)(O[C@@H]1O[C@H](CO)[C@@H](O)[C@H](O)[C@H]1O)[C@H]1CC[C@]2(C)[C@@H]1[C@H](O)C[C@@H]1[C@@]3(C)CC[C@H](O)C(C)(C)[C@@H]3[C@@H](O[C@@H]3O[C@H](CO)[C@@H](O)[C@H](O)[C@H]3O)C[C@]12C` [Rg1, ginsenoside Rg1], in series [1], the “time within which excreted in the urine” value was no more than 3 h.
On to `CC(C)=CCC[C@](C)(O[C@@H]1O[C@H](CO)[C@@H](O)[C@H](O)[C@H]1O)[C@H]1CC[C@]2(C)[C@@H]1[C@H](O)C[C@@H]1[C@@]3(C)CC[C@H](O[C@@H]4O[C@H](CO)[C@@H](O)[C@H](O)[C@H]4O[C@@H]4O[C@H](CO)[C@@H](O)[C@H](O)[C@H]4O)C(C)(C)[C@@H]3CC[C@]12C` [Rd, ginsenoside Rd], for which, in [1], the “time within which excreted in the urine” value is reported as no more than 3 h. This molecule yielded a maximum concentration (Cmax) in [2] (setting [6]) of 8.5 ng/mL. In addition, the accumulation factor in [2] (setting [7]) came out at 2.2; in series [2] (KRG 2 g/kg oral, 8 wks vs single (AUC ratio)) it was 5.
As for `CC(C)=CCC[C@](C)(O[C@@H]1O[C@H](CO[C@@H]2O[C@H](CO)[C@@H](O)[C@H](O)[C@H]2O)[C@@H](O)[C@H](O)[C@H]1O)[C@H]1CC[C@]2(C)[C@@H]1[C@H](O)C[C@@H]1[C@@]3(C)CC[C@H](O[C@@H]4O[C@H](CO)[C@@H](O)[C@H](O)[C@H]4O[C@@H]4O[C@H](CO)[C@@H](O)[C@H](O)[C@H]4O)C(C)(C)[C@@H]3CC[C@]12C` [Rb1, ginsenoside Rb1], in series [1], the “time within which excreted in the urine” value is no more than 3 h. In series [2] (setting [6]), this molecule had a maximum concentration (Cmax) of 23.9 ng/mL and a Cmax at 8 wks of 68.3 ng/mL. For the same molecule, in series [2] (setting [7]), the accumulation factor entry is reported as “approximately 3”.
In the case of `CC(C)=CCC[C@](C)(O[C@@H]1O[C@H](CO[C@@H]2O[C@@H](CO)[C@H](O)[C@H]2O)[C@@H](O)[C@H](O)[C@H]1O)[C@H]1CC[C@]2(C)[C@@H]1[C@H](O)C[C@@H]1[C@@]3(C)CC[C@H](O[C@@H]4O[C@H](CO)[C@@H](O)[C@H](O)[C@H]4O[C@@H]4O[C@H](CO)[C@@H](O)[C@H](O)[C@H]4O)C(C)(C)[C@@H]3CC[C@]12C` [Rc, ginsenoside Rc], the “time within which excreted in the urine” value in series [1] is reported as no more than 3 h.
For the molecule `CC(C)=CCC[C@](C)(O[C@@H]1O[C@H](CO)[C@@H](O)[C@H](O)[C@H]1O)[C@H]1CC[C@]2(C)[C@@H]1[C@H](O)C[C@@H]1[C@@]3(C)CC[C@H](O)C(C)(C)[C@@H]3CC[C@]12C` [Compound K, compound K], in series [1], the “time of appearance in plasma after consuming ginseng lacking compound K” value was 8 h. Also, the maximum concentration (Cmax) in series [2] (rat plasma, KRG 2 g/kg oral, 4 wks) was determined as 2.9 ng/mL; in series [2] (rat plasma, KRG 2 g/kg oral, 8 wks), 2.3 ng/mL. The IC50 in the series on prostaglandin E2 (PGE2) was 4 µM; in the series with nitric oxide (NO) it was 12 µM. Moreover, the “in vitro IC50, antitumor activity” value in the series with A549 was 16.11 µg/mL; in the series on PC-9 cells, 14.46 µg/mL. The oral bioavailability in [3] is 4%. For the same molecule, the Calculated dosing interval in series [4] (NO (IC50 12 µM)) is roughly 7 h; in series [4] (PGE2 (IC50 4 µM)), roughly 18 h. For the same molecule, the accumulation factor in [5] (compound K oral 5 mg/kg) is recorded as 4; in [5] (compound K oral 10 mg/kg) it was 7.
